TAAR1 ag – human TAAR1 agonism; Q96RJ0; CHO RD-HGA16 TAAR1, Fluo-8 calcium fluorescence; vehicle wells 0%, saturating PEA agonist 100%; activation, % at 3 µM; hit rate 0.99% among 360,000;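 active = activation above the mean activation of all test compounds in the run plus 3 SD, cut at about 38% in these data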
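Test system: RD-HGA16 (CHO) cells co-expressing Gα16 and hTAAR1 | Doses: Single dose, 3 µM | Schedule: 17-24 h seeding, 75 min 37 °C dye, 30 min RT | Evaluation: % activation from peak over basal fluorescence ratio, DMSO-to-PEA scaled | Technique: Kinetic Fluo-8 calcium fluorescence | Benchmarks: Low control DMSO, high control PEA (EC100)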
CHO parental Ca – signal in parental CHO cells, OX1R antagonist counter-screen; parental CHO-K1, ATP-induced calcium, Fluo-8 fluorescence; inhibition, % at 5.6 µM; hit rate 0.63% among 330,000;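 active = inhibition above that plate's mean sample inhibition plus 3 SD, cut at about 26% in these data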;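 also: 0% = ATP-challenged DMSO wells and 100% = DMSO wells without ATP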
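test system = CHO parental line | reagent = ATP stimulus | measured by = intracellular calcium via Fluo-8 no-wash fluorescent dye | control set = ATP and no-ATP DMSO wells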
OX1R antag-1 – antagonists of human orexin 1 receptor (OX1R); hit rate 1.8% among 330,000; inhibition, % at 6.6 µM; AID 485270; OX1R-expressing cells, FRET antagonist read-out; in the data active = inhibition mostly above about 38%, no sharp cut-off; inactive = mostly below about 40%;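 also: 0% = agonist challenge alone and 100% = reference antagonist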
GPR7 antag – human neuropeptides B/W receptor 1 antagonism. P48145. hit rate 1.1% among 290,000. GPR7-expressing cells, fluorescence antagonist assay. inhibition, % at 4.4 µM; in the data active = inhibition above about 16%, passing the limit was not always enough;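 also: cells stimulated with the agonist NPW; 0% = agonist with vehicle and 100% = vehicle without agonist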
Target sequence (P48145 whole entry, looked up): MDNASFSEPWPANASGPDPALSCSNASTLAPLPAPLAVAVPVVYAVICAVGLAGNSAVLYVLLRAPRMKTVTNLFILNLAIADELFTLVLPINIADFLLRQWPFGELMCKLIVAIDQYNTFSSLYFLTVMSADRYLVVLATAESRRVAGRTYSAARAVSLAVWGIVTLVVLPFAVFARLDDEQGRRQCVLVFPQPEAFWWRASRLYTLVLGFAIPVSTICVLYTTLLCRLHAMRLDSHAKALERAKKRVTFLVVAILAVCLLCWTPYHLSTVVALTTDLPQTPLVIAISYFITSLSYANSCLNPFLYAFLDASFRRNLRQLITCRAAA
TAAR1 antagonist – antagonists of human TAAR1; Q96RJ0; CHO RD-HGA16 TAAR1, Fluo-8 calcium fluorescence, antagonist; inhibition, % at 3 µM; hit rate 1.5% among 360,000; AID 624466;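 active = inhibition above a per-plate cutoff, the mean inhibition of test compounds on that plate plus 3 SD, cut at about 49% in these data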;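 also: 0% = DMSO plus EC80 beta-PEA response and 100% = DMSO alone without agonist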
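Test system: hTAAR1-expressing CHO RD-HGA16 cells, Gα16-coupled; Probe or stimulus: EC80 β-phenethylamine stimulus; Compound dosing: single nominal final test compound concentration of 3 µM; Timing: 140 s kinetic read after compound, 140 s after agonist; Signal: Fluo-8 calcium-sensitive fluorescence; Measure: % inhibition of agonist calcium response; Controls: DMSO and EC80 PEA controls.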
OX1R antag-2 – antagonists of human orexin 1 receptor. O43613. AID 434989. hit rate 0.43% among 330,000. CHO/OX1R cells, Fluo-8 calcium fluorescence, orexin A. inhibition, % at 5 µM;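 active = inhibition above its plate's threshold, mean inhibition of all tested compounds on the plate plus 3 SD, cut at about 37% in these data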;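 also: 0% = orexin A challenge wells and 100% = SB-334867-A antagonist wells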
The depositor's hits bear a star; . = no result shown. Only some compounds are listed: those with a hit (about 4.6% of all), similar ones and a draw of the others.

SMILES	TAAR1 ag	CHO parental Ca	OX1R antag-1	GPR7 antag	TAAR1 antagonist	OX1R antag-2
CCOc1ccc(OCC(=O)OCC(=O)NNC(=O)c2ccc([N+](=O)[O-])cc2)cc1	0.8	6.9	56.8*	.	1.7	3.3
CC1CCC(NC(=O)CN2C(=O)NC3(CCCCC3C)C2=O)CC1 (stereo not drawn)	-1.3	-11.0	2.2	.	-6.5	-14.3
CCOC(=O)c1c(NC(=O)CSc2nnc(-c3c[nH]c4ccccc34)n2CCOC)sc2c1CCCCC2	-1.0	-8.8	44.6*	-17.4	-25.0	12.5
O=C(/C=C/c1ccccc1)Nc1nc(-c2ccncc2)cs1	2.5	17.3	25.4	15.1	49.6*	-17.8
COCCNC(=O)c1cc(-c2ccccc2)n(CC2CC(c3ccc(OC)cc3)=NO2)n1 (stereo not drawn)	19.5	-7.4	8.2	.	52.9*	-16.7
CCCc1nc2ccccc2c(C(=O)OCC(=O)Nc2ccc(S(=O)(=O)N3CCOCC3)cc2)c1CC	12.4	-16.3	-1.9	-7.1	21.8	-16.2
Cc1ccnc(NC(=O)c2cccc(NC(=O)c3ccc(Cl)c(Cl)c3)c2)c1	13.8	.	.	.	54.1*	.
CCN(c1ccccc1)S(=O)(=O)c1ccc(C(=O)N(C)Cc2cccs2)cc1	11.1	2.2	12.6	.	48.6*	9.6
CCC(C(=O)NC(C)(C)C)N(Cc1cccs1)C(=O)CNS(=O)(=O)c1ccccc1 (stereo not drawn)	-0.7	-26.4	24.0	-15.0	-2.9	-30.1
COc1ccc(CNC(=O)CN(c2ccc(C)cc2)S(=O)(=O)c2c(C)noc2C)cc1	-0.3	-20.1	43.7*	3.5	-12.5	-5.2
O=C(COc1ncnc2cc([N+](=O)[O-])ccc12)N(CCc1ccccc1)Cc1ccccc1	20.8	72.4*	11.7	-11.0	14.9	54.0*
Cc1noc(C)c1S(=O)(=O)N(CC(=O)NCc1ccc2c(c1)OCO2)c1ccc(C(C)C)cc1	-2.5	-12.8	7.9	-12.3	-16.8	-7.7
Cc1ccc(S(=O)(=O)/N=C2/NC(=O)/C(=C/c3ccccc3)S2)cc1	-0.6	-19.8	48.3	-9.5	16.1	-25.9
COc1ccc(-c2noc(CCCCC(=O)N3CCN(c4cc(C)ccc4C)CC3)n2)cc1	0.8	73.7*	37.7*	.	7.0	75.3*
CC1=C(C(=O)OCC(C)C)C23C(=O)c4ccccc4C2(O1)OC(N)=C3C#N (stereo not drawn)	2.1	-10.8	12.6	-7.4	-4.8	-20.9
COC(=O)c1cc(NC(=O)c2cc(-c3ccccc3Cl)oc2C(F)(F)F)ccc1N1CCOCC1	1.2	-35.6	9.5	-18.6	10.6	-43.5
Cc1nn(Cc2ccc(F)cc2)c(C)c1NC(=O)c1cnn2c1NC(c1cccs1)CC2C(F)(F)F (stereo not drawn)	11.1	-1.1	13.2	7.9	21.0	-12.2
CC(C)(C)n1nnnc1C(c1cccs1)N(Cc1ccc(Cl)cc1)CC1CCCO1 (stereo not drawn)	-0.9	37.9*	8.6	-10.4	-7.0	-43.5
CC1CN(C(=S)NC(=O)c2ccccc2)CC(C)O1 (stereo not drawn)	8.5	-1.7	7.2	-8.9	-11.3	3.1
CC(=O)Nc1ccc(Sc2ccc([N+](=O)[O-])o2)cc1	2.2	.	.	.	-3.9	.
CC(OC(=O)C1CC(=O)N(Cc2ccco2)C1)C(=O)Nc1ccccc1[N+](=O)[O-] (stereo not drawn)	5.2	-4.4	14.2	.	1.3	-20.3
Nc1ncnc(Sc2ccc(Cl)cc2)c1[N+](=O)[O-]	8.7	6.5	29.1	10.1	-12.5	0.3
COCCN(CCOC)c1nc(-c2ccccc2)nc2ccccc12	8.6	.	.	-7.7	56.2*	.
CCCn1c(O)c(N=NC(=O)CNC(=O)c2cccnc2)c2ccccc21	4.7	-20.3	46.7	0.5	-6.9	-1.5
CC1=CC(=C(C#N)C#N)C=C(C)N1CCN1CCNCC1	-0.1	2.3	22.2	-9.8	10.4	-4.0
CCCc1ccc(C(O)c2ncc(-c3ccc(OC)cc3)[nH]2)cc1 (stereo not drawn)	0.8	.	.	.	-9.3	.
COc1ccc(-c2noc(COc3ccccc3OC)n2)cc1OC	0.2	-6.8	46.7*	7.8	-16.2	4.4
COc1cccc(-c2cc(C(=O)N3CCN(c4ncccn4)CC3)c3ccccc3n2)c1	15.5	-11.6	8.2	-1.8	55.9*	-18.5
CC(=O)c1cccc(NC(=O)Nc2ccccc2)c1	27.6	1.5	3.9	20.5	17.3	-25.1
N#Cc1c2c(nc(N)c1-c1ccccc1)CCCCC2	0.2	-13.9	6.2	-10.1	-1.1	-17.0

Source: PubChem BioAssay (The Scripps Research Institute Molecular Screening Center)
